pEC50, pIC50: −log10 of the molar value.
Legend:
[1] = Inhibition of NF-kappaB in A549 cells after 5 hrs by reporter gene assay; type: cell-based; conditions: Homo sapiens, A549, 5 h
Procedure, shortened: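 A549 cells stably transfected with a pNF-κB-SEAP reporter were plated at 2 · 10^4/well and left to attach overnight. They were pre-incubated 5 h with compound at 100, 30, 10, 3, 1, 0.3, 0.1 and 0 µM, then stimulated with 10 ng/ml TNF-α for 22 h. Supernatant SEAP was read by chemiluminescence, viability by CellTiter-Blue, with four replicates per concentration.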

A549 = experiment: Inhibition of NF-kappaB in A549 cells at 20 uM after 5 hrs by reporter gene assay; type: cell-based; conditions: Homo sapiens
[2] = Inhibition of chymotrypsin like activity of human 20S proteasome
Procedure, shortened: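 20S proteasome (1.3 µg) was pre-incubated 10 min at room temperature in 25 mM HEPES pH 7.5, 0.5 mM EDTA, 0.033% SDS, then added to compound in DMSO and Suc-LLVY-AMC substrate (75 µM in the substrate solution). Fluorescence (ex 360/em 465 nm) was followed 20 min at 30 °C as RFU/min. Eight inhibitor concentrations were run in triplicate, and IC50 came from a four-parameter logistic fit.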

PBMC = experiment: Antiproliferative activity against human PBMC; type: functional, cell-based
Procedure, shortened: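 Human peripheral blood mononuclear cells were stimulated with phytohemagglutinin, so the proliferation read-out reflects mainly T-cells.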

| Compound | pEC50 [1] | other results |
| --- | --- | --- |
| N#Cc1ccc(CN2CCC(c3nc(C(=O)N4CCN(c5cccc(C(F)(F)F)c5)CC4)cs3)CC2)cc1 | 5.07 | – |
| Cc1cc2nc(NC(=O)c3csc(C4CCN(C(=O)c5ccccc5OC(F)(F)F)CC4)n3)[nH]c2cc1C | 5.52 | – |
| COc1nc(OC)nc(N2CCC(c3nc(C(=O)Nc4nc5cc(C(=O)c6ccccc6)ccc5[nH]4)cs3)CC2)n1 | 6.10 | – |
| COc1cccc(NC(=O)N2CCC(c3nc(C(=O)N4CCN(c5cccc(C(F)(F)F)c5)CC4)cs3)CC2)c1 | 5.14 | – |
| Cc1cc2nccc(N3CCC(c4nc(C(=O)Nc5nc6cc(C(=O)c7ccccc7)ccc6[nH]5)cs4)CC3)n2n1 | 7.00 | – |
| Cc1cc2nnc(C(=O)N3CCC(c4nc(C(=O)Nc5nc6cc(C(=O)c7ccccc7)ccc6[nH]5)cs4)CC3)c(C)n2n1 | 6.05 | – |
| O=C(c1ccccc1)c1ccc2[nH]c(NC(=O)c3csc(C4CCN(c5cc(C(F)(F)F)ncn5)CC4)n3)nc2c1 | 6.30 | – |
| Cc1cc2nc(NC(=O)c3csc(C4CCN(c5ncnc6ccsc56)CC4)n3)[nH]c2cc1C | 6.52 | – |
| O=C(c1ccccc1)c1ccc2[nH]c(NC(=O)c3csc(C4CCN(c5ccncc5[N+](=O)[O-])CC4)n3)nc2c1 | 6.52 | – |
| COc1nc(OC)nc(N2CCC(c3nc(C(=O)Nc4nc5cc(C(=O)c6ccsc6)ccc5[nH]4)cs3)CC2)n1 | 6.40 | – |
| O=C(c1csc(C2CCN(S(=O)(=O)c3cccs3)CC2)n1)N1CCN(c2cccc(C(F)(F)F)c2)CC1 | 4.70 | – |
| O=C(c1csc(C2CCN(S(=O)(=O)c3ccc(F)cc3Cl)CC2)n1)N1CCN(c2cccc(C(F)(F)F)c2)CC1 | 4.70 | – |
| COc1cc2ncnc(N3CCC(c4nc(C(=O)Nc5nc6cc(C(=O)c7ccccc7)ccc6[nH]5)cs4)CC3)c2cc1OC | 6.52 | – |
| O=C(c1ccsc1)c1ccc2[nH]c(NC(=O)c3csc(C4CCN(c5ncnc6ccsc56)CC4)n3)nc2c1 | 6.30 | – |
| O=C(Nc1cccc(F)c1)N1CCC(c2nc(C(=O)N3CCN(c4cccc(C(F)(F)F)c4)CC3)cs2)CC1 | 5.47 | – |
| O=C(c1ccccc1)c1ccc2[nH]c(NC(=O)c3csc(C4CCN(C(=O)c5ccccc5OC(F)(F)F)CC4)n3)nc2c1 | 6.10 | – |
| Cc1cc2nnc(C(=O)N3CCC(c4nc(C(=O)NC5CCN(Cc6ccccc6)C5)cs4)CC3)c(C)n2n1 (stereo not given) | – | inhibition (A549): 30%; pIC50 [2]: 6.24; pIC50 (PBMC): 4.43 |
| COc1cc(N2CCC(c3nc(C(=O)N4CCN(c5cccc(C(F)(F)F)c5)CC4)cs3)CC2)nc(OC)n1 | 5.30 | – |
| COc1cc(N2CCC(c3nc(C(=O)Nc4nc5cc(C(=O)c6ccccc6)ccc5[nH]4)cs3)CC2)nc(OC)n1 | 6.52 | pIC50 [2]: < 5.52 |
| O=C(c1ccccc1)c1ccc2[nH]c(NC(=O)c3csc(C4CCN(c5ccnc6ncnn56)CC4)n3)nc2c1 | 7.00 | pIC50 (PBMC): 5.44 |
| N#Cc1ccc(CN2CCC(c3nc(C(=O)Nc4nc5cc(C(=O)c6ccccc6)ccc5[nH]4)cs3)CC2)cc1 | 6.52 | – |
| O=C(c1ccccc1)c1ccc2[nH]c(NC(=O)c3csc(C4CCN(c5ncnc6ccsc56)CC4)n3)nc2c1 | 6.70 | pIC50 (PBMC): 5.66 |
| O=C(c1csc(C2CCN(c3ccc(C(F)(F)F)cc3)CC2)n1)N1CCN(c2cccc(C(F)(F)F)c2)CC1 | 4.70 | pIC50 [2]: 6.32 |
| COC(=O)c1nc2nccc(N3CCC(c4nc(C(=O)Nc5nc6cc(C(=O)c7ccccc7)ccc6[nH]5)cs4)CC3)n2n1 | 6.30 | pIC50 (PBMC): 5.60 |
| Cc1cc2nnc(C(=O)N3CCC(c4nc(C(=O)N5CCN(c6cccc(C(F)(F)F)c6)CC5)cs4)CC3)c(C)n2n1 | < 4.70 | – |
| O=C(c1ccccc1)c1ccc2[nH]c(NC(=O)c3csc(C4CCN(c5ncnc6nc[nH]c56)CC4)n3)nc2c1 | 6.52 | – |
| COc1nc(OC)nc(N2CCC(c3nc(C(=O)N4CCN(c5cccc(C(F)(F)F)c5)CC4)cs3)CC2)n1 | 5.33 | pIC50 (PBMC): 4.82 |

Source: ChEMBL document CHEMBL1137516, “A novel class of potent NF-kappaB signaling inhibitors” (Bioorg Med Chem Lett, 2007)
